IC50 and Activity data for 21 compounds are collected here from ChEMBL document CHEMBL1240507, “Peptidic HIV integrase inhibitors derived from HIV gene products: structure-activity relationship studies” (Bioorg Med Chem, 2010).

The IC50 is the midpoint of a concentration-inhibition curve. Read a low IC50 as greater potency in that assay.

Active and inactive are the calls of the source. No cut-off for these calls is given here.

For data set [1], the target named is T1, Human immunodeficiency virus type 1 integrase (Human immunodeficiency virus 1, UniProt Q7ZJM1). The data set is described as follows: Inhibition of HIV1 integrase 3'-processing activity expressed in Escherichia coli after 60 mins. The method in brief: (§1)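 Recombinant IN was expressed in and purified from E. coli, with 10% glycerol in all buffers. Reactions contained 400 nM IN, 20 nM 5'-end [³²P]-labeled oligonucleotide substrate and inhibitor at varied concentrations, with 10% DMSO alone as control. Reactions were stopped with EDTA/formamide loading dye. IC50 came from a logistic nonlinear fit.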

Data set [2] concerns MT4. Kind of data set: Cytotoxicity against human MT4 cells at 10 uM after 6 to 7 days. The following applies: mt4, 10 µM. It counts as cell-based.
Data set [3] deals with T1, Human immunodeficiency virus type 1 integrase. Kind of data set: Inhibition of HIV1 integrase strand transfer activity expressed in Escherichia coli after 60 mins. In a few lines:
as §1

Data set [4] concerns Human immunodeficiency virus 1. Kind of data set: Antiviral activity against HIV1 HXB2 infected in human MT4 cells assessed as protection against virus-induced cell death at 1.25 uM after 6 to 7 days by luciferase assay. It counts as functional, organism-based. In a few lines:
(§2)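 MT-4 luciferase reporter cells (1×10^3 cells) were infected with HIV-1 HXB2 in the presence of peptides at various concentrations. At 6–7 days post-infection, cells were lysed and luciferase activity was read by chemiluminescence.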

The test system of data set [5] is Human immunodeficiency virus 1. Kind of data set: Antiviral activity against HIV1 HXB2 infected in human MT4 cells assessed as protection against virus-induced cell death at 10 uM after 6 to 7 days by luciferase assay. It counts as functional, organism-based. In a few lines: as §2
In data set [6] the test system is Human immunodeficiency virus 1. Kind of data set: Antiviral activity against HIV1 HXB2 infected in human MT4 cells assessed as protection against virus-induced cell death at 2.5 to 5 uM after 6 to 7 days by luciferase assay. It is filed as functional, organism-based. In a few lines:
as §2

Data set [7] deals with Human immunodeficiency virus 1. Kind of data set: Antiviral activity against HIV1 HXB2 infected in human MT4 cells assessed as protection against virus-induced cell death after 6 to 7 days by luciferase assay. It counts as functional, organism-based. The method in brief:
as §2

In data set [8] the test system is Human immunodeficiency virus 1. The data set is described as follows: Antiviral activity against HIV1 HXB2 infected in human MT4 cells assessed as protection against virus-induced cell death at 5 uM after 6 to 7 days by luciferase assay. It counts as functional, organism-based. The method in brief: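 MT-4 luciferase reporter cells (1×10^3 per well) infected with HIV-1 HXB2 while exposed to a range of peptide concentrations. After 6–7 days post-infection, cells were lysed, luciferase activity was measured with a Steady-Glo kit, and chemiluminescence was read on a luminometer.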

For data set [9], the system named is MT4. Kind of data set: Cytotoxicity against human MT4 cells at >5 uM after 6 to 7 days. It counts as cell-based.

T1 sequence (Q7ZJM1 whole entry): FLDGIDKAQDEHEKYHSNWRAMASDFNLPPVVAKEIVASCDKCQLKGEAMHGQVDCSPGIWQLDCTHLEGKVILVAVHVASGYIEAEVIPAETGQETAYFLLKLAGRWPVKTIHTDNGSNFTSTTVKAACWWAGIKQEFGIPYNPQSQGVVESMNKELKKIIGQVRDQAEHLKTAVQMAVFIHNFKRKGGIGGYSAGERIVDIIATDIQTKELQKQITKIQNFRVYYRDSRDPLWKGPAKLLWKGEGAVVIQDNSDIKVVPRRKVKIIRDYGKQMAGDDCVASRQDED

As to `CC[C@H](C)[C@H](NC(=O)[C@H](CCCNC(=N)N)NC(=O)[C@H](Cc1ccccc1)NC(=O)[C@H](Cc1cnc[nH]1)NC(=O)[C@@H](NC(=O)[C@H](Cc1ccccc1)NC(=O)[C@H](CC(C)C)NC(=O)[C@H](CC(C)C)NC(=O)[C@H](CCC(N)=O)NC(=O)[C@H](CCC(N)=O)NC(=O)[C@H](CC(C)C)NC(C)=O)[C@@H](C)CC)C(=O)NCC(=O)N[C@@H](CCCNC(=N)N)C(=O)N[C@@H](CCCNC(=N)N)C(=O)N[C@@H](CCCNC(=N)N)C(=O)N[C@@H](CCCNC(=N)N)C(=O)N[C@@H](CCCNC(=N)N)C(=O)N[C@@H](CCCNC(=N)N)C(=O)N[C@@H](CCCNC(=N)N)C(=O)N[C@@H](CCCNC(=N)N)C(N)=O`, the half-maximal inhibitory concentration (IC50) is 130 nM in data set [1] and 60 nM in [3]. For the same compound, the Activity entry with MT4 [2] is listed as “Toxic”.

Take `CC[C@H](C)[C@H](NC(=O)[C@H](C)NC(=O)[C@H](CCC(=O)O)NC(C)=O)C(=O)N[C@H](C(=O)N[C@@H](CCCNC(=N)N)C(=O)N[C@H](C(=O)N[C@@H](CC(C)C)C(=O)N[C@@H](CCC(N)=O)C(=O)N[C@@H](CCC(N)=O)C(=O)N[C@@H](CC(C)C)C(=O)N[C@@H](CC(C)C)C(=O)N[C@@H](Cc1ccccc1)C(=O)N[C@H](C(=O)N[C@@H](Cc1cnc[nH]1)C(=O)N[C@@H](Cc1ccccc1)C(=O)N[C@@H](CCCNC(=N)N)C(=O)N[C@H](C(=O)NCC(=O)N[C@@H](CCCNC(=N)N)C(=O)N[C@@H](CCCNC(=N)N)C(=O)N[C@@H](CCCNC(=N)N)C(=O)N[C@@H](CCCNC(=N)N)C(=O)N[C@@H](CCCNC(=N)N)C(=O)N[C@@H](CCCNC(=N)N)C(=O)N[C@@H](CCCNC(=N)N)C(=O)N[C@@H](CCCNC(=N)N)C(N)=O)[C@@H](C)CC)[C@@H](C)CC)[C@@H](C)CC)[C@@H](C)CC`: the IC50 in data set [1] was 90 nM; in [3], 40 nM. Further, in [4], the outcome was Active. Further, the result in [5] was inactive.

Turning to `CC[C@H](C)[C@H](NC(=O)[C@H](C)NC(=O)[C@H](CCC(=O)O)NC(C)=O)C(=O)N[C@H](C(=O)N[C@@H](CCCNC(=N)N)C(=O)N[C@H](C(=O)N[C@@H](CC(C)C)C(=O)N[C@@H](CCC(N)=O)C(=O)N[C@@H](CCC(N)=O)C(=O)N[C@@H](CC(C)C)C(=O)N[C@@H](CC(C)C)C(=O)N[C@@H](Cc1ccccc1)C(=O)N[C@H](C(=O)N[C@@H](CCC(=O)O)C(=O)N[C@@H](Cc1ccccc1)C(=O)N[C@@H](CCCNC(=N)N)C(=O)N[C@H](C(=O)N[C@@H](CCCCN)C(=O)N[C@@H](CCCNC(=N)N)C(=O)N[C@@H](CCCNC(=N)N)C(=O)N[C@@H](CCCNC(=N)N)C(=O)N[C@@H](CCCNC(=N)N)C(=O)N[C@@H](CCCNC(=N)N)C(=O)N[C@@H](CCCNC(=N)N)C(=O)N[C@@H](CCCNC(=N)N)C(=O)N[C@@H](CCCNC(=N)N)C(N)=O)[C@@H](C)CC)[C@@H](C)CC)[C@@H](C)CC)[C@@H](C)CC`, the result in [6] was Active.

On to `CC[C@H](C)[C@H](NC(=O)[C@H](CCCNC(=N)N)NC(=O)[C@H](Cc1ccccc1)NC(=O)[C@H](Cc1cnc[nH]1)NC(=O)[C@@H](NC(=O)[C@H](Cc1ccccc1)NC(=O)[C@H](CC(C)C)NC(=O)[C@H](CC(C)C)NC(=O)[C@H](CCC(N)=O)NC(=O)[C@H](CCC(N)=O)NC(=O)[C@H](CC(C)C)NC(=O)[C@H](CCCCN)NC(=O)[C@H](CCCNC(=N)N)NC(=O)[C@@H](NC(=O)[C@@H](NC(=O)[C@H](CCC(=O)O)NC(=O)[C@H](CCC(=O)O)NC(C)=O)[C@@H](C)CC)[C@@H](C)CC)[C@@H](C)CC)C(=O)NCC(=O)N[C@@H](CCCNC(=N)N)C(=O)N[C@@H](CCCNC(=N)N)C(=O)N[C@@H](CCCNC(=N)N)C(=O)N[C@@H](CCCNC(=N)N)C(=O)N[C@@H](CCCNC(=N)N)C(=O)N[C@@H](CCCNC(=N)N)C(=O)N[C@@H](CCCNC(=N)N)C(=O)N[C@@H](CCCNC(=N)N)C(N)=O`, for which, in [5], the outcome was inactive.

As for Ac-AQQLLFIHFRIGRRRRRRRR-NH2, the Activity entry in data set [7] was “Dose-dependent effect”.

Ac-EAEIRIKQQLLFIHFRIGRRRRRRRR-NH2: the outcome in [5] was Active.

Turning to Ac-EAIERILKQLLFIHFRIGRRRRRRRR-NH2, the outcome in [6] was Active.

Consider Ac-EAIIRILQELLFKHFRIGRRRRRRRR-NH2, for which, in data set [5], the result was inactive.

In the case of Ac-EAIIRILQQLEFIHKRIGRRRRRRRR-NH2, in data set [6], the outcome was Active.

As to Ac-EEIIRKLQQLLFIEFRIKRRRRRRRR-NH2, in [5], the outcome was inactive.

Consider Ac-LAQLLFIHFRIGRRRRRRRR-NH2, for which the Activity result is “Dose-dependent effect” in [7] and “Toxic” with MT4 [2].

In the case of Ac-LQALLFIHFRIGRRRRRRRR-NH2, the Activity result in data set [7] was “Dose-dependent effect”; in the data set on MT4 [2], “Toxic”.

For Ac-LQQALFIHFRIGRRRRRRRR-NH2, the Activity entry was “Dose-dependent effect” in data set [7] and “Toxic” with MT4 [2].

Ac-LQQLAFIHFRIGRRRRRRRR-NH2: the values for the Activity result (in data set [7]; in the data set on MT4 [2]) were “Dose-dependent effect” and “Toxic”, respectively.

Ac-LQQLLAIHFRIGRRRRRRRR-NH2: the Activity entry in data set [7] is “Dose-dependent effect”; in the data set with MT4 [2], “Toxic”. Moreover, the outcome in data set [8] was inactive.

As to Ac-LQQLLFAHFRIGRRRRRRRR-NH2, the Activity entry in data set [7] was “Dose-dependent effect”; in the data set with MT4 [9], “Toxic”. Besides, the result in data set [8] was inactive.

Consider Ac-LQQLLFIAFRIGRRRRRRRR-NH2, for which the Activity result is “Dose-dependent effect” in data set [7] and “Toxic” in the data set on MT4 [9].

For the compound Ac-LQQLLFIHARIGRRRRRRRR-NH2, the Activity result in data set [7] is “Dose-dependent effect”; in the data set on MT4 [2], “Toxic”.

As to Ac-LQQLLFIHFAIGRRRRRRRR-NH2, the Activity entry was “Dose-dependent effect” in [7] and “Toxic” in the data set with MT4 [2].

For Ac-LQQLLFIHFRAGRRRRRRRR-NH2, the Activity entry in data set [7] was “Dose-dependent effect”.

Turning to Ac-LQQLLFIHFRIARRRRRRRR-NH2, the half-maximal inhibitory concentration (IC50) in data set [1] came to 90 nM. In addition, the Activity entry in data set [7] was “Dose-dependent effect”.
